Results reported in ChEMBL document CHEMBL2407083, “Design and synthesis of novel 4-(4-oxo-2-arylthiazolidin-3-yl)benzenesulfonamides as selective inhibitors of carbonic anhydrase IX over I and II with potential anticancer activity” (Eur J Med Chem, 2013).
Values after ≈ are worked out from the molar mass of the structure shown. Active and inactive are the calls of the source. The calls are words filed in the database; no cut-off is given here.

Columns and labels:
[1] = system: DU-145; experiment: Cytotoxicity against human DU145 cells after 48 hrs by MTT assay; conditions: DU-145, 48 h
[2] = system: COLO 205; experiment: Cytotoxicity against human COLO205 cells after 48 hrs by MTT assay; conditions: COLO 205, 48 h
[3] = system: MDA-MB-231; experiment: Cytotoxicity against human MDA-MB-231 cells after 48 hrs by MTT assay; conditions: MDA-MB-231, 48 h
[4] = biological target: Carbonic anhydrase 9 (Homo sapiens, UniProt Q16790); experiment: Inhibition of carbonic anhydrase 9 (unknown origin) preincubated for 15 mins by stopped flow CO2 hydration assay
[5] = system: Mus musculus; experiment: Toxicity in Swiss albino mouse DLA-induced solid tumor model assessed as increase in body weight at 50 mg/kg, po administered on days 3rd, 5th, 7th, 10th, 12th, and 14th of tumor inoculation measured on day 30 (reference value: 13.79%); assay type: organism-based; parameters: dose 50 mg/kg, route oral; conditions: in vivo
[6] = system: Mus musculus; experiment: Antitumor activity in Swiss albino mouse DLA-induced solid tumor model assessed as reduction in tumor volume at 50 mg/kg, po administered on days 3rd, 5th, 7th, 10th, 12th, and 14th of tumor inoculation measured on day 30; assay type: functional; parameters: scale not given: the % may be the effect or the level left
In short: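 Male Swiss albino mice (6-8 weeks, 29 ± 2 g) received DLA cells, 1 × 10⁶/mouse, subcutaneously into the right hind limb. Dosing by mouth in 0.25% CMC suspension. A vernier caliper gave tumor diameter every third day from day 3, and V = 4/3πr₁²×r₂. Percent inhibition is against vehicle control on day 30. Six mice per group.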

[7] = system: COLO 205; experiment: Induction of apoptosis in human COLO205 cells assessed as chromatin condensation at IC50 after 48 hrs using acridine orange and ethidium bromide staining by fluorescence microscopic analysis; assay type: functional, cell-based
In short: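 COLO-205 cells seeded at 10⁵ cells/ml, grown 24 h, then treated for 48 h. Cells collected by trypsinization, centrifuged at 129 g for 5 min, and washed with PBS. Stained with a 1:1 acridine orange/ethidium bromide mix and examined by fluorescence microscopy against control cells.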

[8] = system: COLO 205; experiment: Induction of apoptosis in human COLO205 cells assessed as DNA fragmentation at IC50 after 48 hrs using Hoechst 33258 staining by fluorescence microscopic analysis; assay type: functional, cell-based
In short: (§1)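 COLO-205 cells plated at 10⁵ cells/ml and grown to 70-80% confluency, then treated for 48 h. Fixed in 4% formaldehyde for 30 min at RT and stained with Hoechst 33258 for 15 min at RT. After three PBS washes, examined by inverted fluorescence microscopy (ex 340-380 nm, em 465 nm) against untreated control cells.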

[9] = system: COLO 205; experiment: Induction of apoptosis in human COLO205 cells assessed as nuclear condensation at IC50 after 48 hrs using Hoechst 33258 staining by fluorescence microscopic analysis; assay type: functional, cell-based; in short: as §1

Ki [4] [µM] | Compound | IC50 [1] [µg/mL] | IC50 [2] [µg/mL] | IC50 [3] [µg/mL] | Activity [5] [%] | Activity [6] [%] | Activity [7] | Activity [8] | Activity [9]
0.0092 | NS(=O)(=O)c1ccc(N2C(=O)CSC2c2ccccc2Br)cc1 (stereo not given) | 35 (≈ 84.7 µM) | 27.5 (≈ 66.5 µM) | 20.6 (≈ 49.9 µM) | – | – | – | – | –
0.0374 | NS(=O)(=O)c1ccc(N2C(=O)CSC2c2ccc(F)cc2)cc1 (stereo not given) | 37.1 (≈ 105 µM) | 31.4 (≈ 89 µM) | 22.7 (≈ 64.4 µM) | – | – | – | – | –
0.0194 | NS(=O)(=O)c1ccc(N2C(=O)CSC2c2cccc(Br)c2)cc1 (stereo not given) | 30.1 (≈ 72.9 µM) | 16.9 (≈ 40.9 µM) | 12.4 (≈ 30 µM) | – | – | – | – | –
0.0531 | NS(=O)(=O)c1ccc(N2C(=O)CSC2c2cccc(F)c2)cc1 (stereo not given) | 39.1 (≈ 111 µM) | 29.8 (≈ 84.7 µM) | 21.4 (≈ 60.6 µM) | – | – | – | – | –
0.0077 | NS(=O)(=O)c1ccc(N2C(=O)CSC2c2ccccc2Cl)cc1 (stereo not given) | 33.3 (≈ 90.2 µM) | 19.5 (≈ 52.9 µM) | 13.6 (≈ 36.8 µM) | – | – | – | – | –
0.0212 | NS(=O)(=O)c1ccc(N2C(=O)CSC2c2ccccc2)cc1 (stereo not given) | 39.2 (≈ 117 µM) | 30.6 (≈ 91.5 µM) | 23.9 (≈ 71.4 µM) | – | – | – | – | –
0.0022 | NS(=O)(=O)c1ccc(N2C(=O)CSC2c2cccc(Cl)c2)cc1 (stereo not given) | 23.9 (≈ 64.9 µM) | 5.03 (≈ 13.6 µM) | 5.81 (≈ 15.8 µM) | 4.09 | 64.83 | Active | Active | Active
0.0444 | NS(=O)(=O)c1ccc(N2C(=O)CSC2c2ccccc2F)cc1 (stereo not given) | 38.6 (≈ 110 µM) | 34.7 (≈ 98.4 µM) | 25.9 (≈ 73.4 µM) | – | – | – | – | –
0.0135 | NS(=O)(=O)c1ccc(N2C(=O)CSC2c2ccc(Br)cc2)cc1 (stereo not given) | 35.1 (≈ 84.9 µM) | 23.1 (≈ 55.8 µM) | 17.5 (≈ 42.3 µM) | – | – | – | – | –
0.0047 | NS(=O)(=O)c1ccc(N2C(=O)CSC2c2ccc(Cl)cc2)cc1 (stereo not given) | 29.3 (≈ 79.4 µM) | 15.4 (≈ 41.7 µM) | 7.16 (≈ 19.4 µM) | – | – | – | – | –
